Our source for the GI50, IC50 and inhibition values is ChEMBL document CHEMBL2034932, “2-Anilino-4-(benzimidazol-2-yl)pyrimidines--a multikinase inhibitor scaffold with antiproliferative activity toward cancer cell lines” (Eur J Med Chem, 2012).

One test concerns SW-620. In words: Antiproliferative activity against human SW620 cells after 48 hrs by SRB assay. The test is classed as functional. The conditions noted are these: SW-620, 48 h. The method, boiled down:
(§1)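 Run in the NCI screen of about 60 human tumour cell lines. Cells were exposed to compound for 48 h at five concentrations from 10^-8 to 10^-4 M, then fixed and stained for protein with sulforhodamine B. Absorbance was read at 515 nm. Percent growth was calculated from time-zero, untreated-control and treated readings, and replicate experiments were averaged.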
For orientation: The SRB assay estimates cell density from bound dye.

Another test relates to MDA-MB-435. The test can be described thus: Antiproliferative activity against human MDA-MB-435 cells after 48 hrs by SRB assay. The conditions noted are these: MDA-MB-435, 48 h. The format is functional. In a few lines:
as §1

The subject of another test is OVCAR-3. In words: Antiproliferative activity against human OVCAR3 cells after 48 hrs by SRB assay. The conditions noted are these: OVCAR-3, 48 h. The test is classed as functional. In a few lines:
as §1

A further test has as its system CAKI-1. In words: Antiproliferative activity against human CAKI-1 cells after 48 hrs by SRB assay. The test is classed as functional. The settings on record: CAKI-1, 48 h. In a few lines: as §1
A further test concerns MCF7. In words: Antiproliferative activity against human MCF7 cells after 48 hrs by SRB assay. The format is functional. The settings on record: MCF7, 48 h. The method, boiled down: as §1
The test system of a further test is EKVX. In words: Antiproliferative activity against human EKVX cells after 48 hrs by SRB assay. The test is classed as functional. The method, boiled down: as §1
A further test deals with HT-29. In words: Antiproliferative activity against human HT-29 cells after 48 hrs by SRB assay. The conditions noted are these: HT-29, 48 h. The format is functional. In a few lines: as §1
Another test relates to SNB-19. The test can be described thus: Antiproliferative activity against human SNB19 cells after 48 hrs by SRB assay. The format is functional. The settings on record: SNB-19, 48 h. In a few lines: as §1
The next test relates to UACC-257. The test can be described thus: Antiproliferative activity against human UACC257 cells after 48 hrs by SRB assay. The format is functional. The settings on record: UACC-257, 48 h. In a few lines: as §1
For a further test, the system named is TK-10. The test can be described thus: Antiproliferative activity against human TK10 cells after 48 hrs by SRB assay. The test is classed as functional. The conditions noted are these: TK-10, 48 h. The method, boiled down:
as §1

Test [1] addresses T1, RAC-alpha serine/threonine-protein kinase (Homo sapiens, UniProt P31749). The test can be described thus: Inhibition of recombinant AKT1 using GSK3 as substrate assessed as inhibition of [33P]Phosphate incorporation into substrate after 80 mins by scintillation counting. In a few lines: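 Recombinant AKT1 was assayed radiometrically with [33P]-ATP (about 5×10^5 cpm/well) and GSK3(14-27) substrate at 2000 ng/50 µL. Buffer was 60 mM HEPES-NaOH pH 7.5 with 3 mM MgCl2 and 3 mM MnCl2, and compound was added in 10% DMSO. After 80 min at 30 °C the reaction was stopped with 2% phosphoric acid, washed with 0.9% NaCl and 33P incorporation counted by scintillation.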

Test [2] deals with T2, Aurora kinase B (Homo sapiens, UniProt Q96GD4). The test can be described thus: Inhibition of recombinant Aurora B using tetra(LRRWSLG) as substrate assessed as inhibition of [33P]Phosphate incorporation into substrate after 80 mins by scintillation counting.
T2 sequence (Q96GD4 whole entry): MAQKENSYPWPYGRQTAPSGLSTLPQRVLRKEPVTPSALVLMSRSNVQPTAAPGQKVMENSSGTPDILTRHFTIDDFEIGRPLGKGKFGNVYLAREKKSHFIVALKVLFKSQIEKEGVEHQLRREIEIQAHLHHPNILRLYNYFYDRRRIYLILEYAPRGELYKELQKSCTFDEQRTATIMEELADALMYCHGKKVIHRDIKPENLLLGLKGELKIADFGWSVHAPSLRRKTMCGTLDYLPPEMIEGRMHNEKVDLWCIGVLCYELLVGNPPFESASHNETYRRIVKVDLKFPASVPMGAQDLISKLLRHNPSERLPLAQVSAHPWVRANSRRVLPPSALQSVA
In test [3] the target is T3, Serine/threonine-protein kinase PLK1 (Homo sapiens, UniProt P53350). The test can be described thus: Inhibition of recombinant PLK1 using RBERCHKtide as substrate assessed as inhibition of [33P]Phosphate incorporation into substrate after 80 mins by scintillation counting. The method, boiled down:
(§2)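 PLK1 (recombinant) was phosphorylating RBER-CHKtide at 2000 ng/50 µL with [33P]-ATP (about 5×10^5 cpm/well). Buffer was 60 mM HEPES-NaOH pH 7.5 with 3 mM MgCl2 and 3 mM MnCl2. After 80 min at 30 °C, 2% phosphoric acid stopped the reaction and wells were washed with saline. Incorporated 33P was counted, with residual activity relative to enzyme-free and inhibitor-free controls.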

In test [4] the target is T4, Focal adhesion kinase 1 (Homo sapiens, UniProt Q05397). The test can be described thus: Inhibition of recombinant FAK using poly(Glu,Tyr)4 as substrate assessed as inhibition of [33P]Phosphate incorporation into substrate after 80 mins by scintillation counting.
Target sequence in this assay (Q05397 whole entry): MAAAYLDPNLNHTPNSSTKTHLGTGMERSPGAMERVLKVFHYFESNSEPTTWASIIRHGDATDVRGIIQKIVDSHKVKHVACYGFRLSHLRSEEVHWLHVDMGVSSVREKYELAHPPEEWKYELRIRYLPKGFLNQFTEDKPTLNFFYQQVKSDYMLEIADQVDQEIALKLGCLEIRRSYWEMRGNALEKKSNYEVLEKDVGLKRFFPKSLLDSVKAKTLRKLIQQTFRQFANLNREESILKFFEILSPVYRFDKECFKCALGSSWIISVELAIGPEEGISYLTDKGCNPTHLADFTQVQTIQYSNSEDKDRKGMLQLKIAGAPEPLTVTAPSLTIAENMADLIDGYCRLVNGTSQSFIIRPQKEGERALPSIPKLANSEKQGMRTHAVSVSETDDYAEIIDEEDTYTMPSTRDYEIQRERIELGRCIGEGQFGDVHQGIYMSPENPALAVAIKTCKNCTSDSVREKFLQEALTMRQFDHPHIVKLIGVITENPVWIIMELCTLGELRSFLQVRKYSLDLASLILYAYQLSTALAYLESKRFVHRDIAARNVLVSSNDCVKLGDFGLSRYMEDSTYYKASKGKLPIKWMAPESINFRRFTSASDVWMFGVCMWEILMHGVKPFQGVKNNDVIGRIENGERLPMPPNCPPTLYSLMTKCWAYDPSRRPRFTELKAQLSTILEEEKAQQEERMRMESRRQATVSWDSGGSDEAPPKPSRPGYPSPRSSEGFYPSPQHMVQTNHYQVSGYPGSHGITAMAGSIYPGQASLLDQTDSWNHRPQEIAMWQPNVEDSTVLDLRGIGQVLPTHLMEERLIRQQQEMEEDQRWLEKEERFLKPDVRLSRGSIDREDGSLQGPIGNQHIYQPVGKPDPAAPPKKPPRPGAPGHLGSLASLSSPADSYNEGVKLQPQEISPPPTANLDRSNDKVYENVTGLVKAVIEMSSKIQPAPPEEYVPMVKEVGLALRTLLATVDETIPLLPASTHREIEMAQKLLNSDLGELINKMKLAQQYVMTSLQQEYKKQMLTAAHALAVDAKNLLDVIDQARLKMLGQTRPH
The target in test [5] is T5, Vascular endothelial growth factor receptor 2 (Homo sapiens, UniProt P35968). In words: Inhibition of recombinant VEGFR2 using poly(Glu,Tyr)4 as substrate assessed as inhibition of [33P]Phosphate incorporation into substrate after 80 mins by scintillation counting.
T5 sequence (P35968 whole entry): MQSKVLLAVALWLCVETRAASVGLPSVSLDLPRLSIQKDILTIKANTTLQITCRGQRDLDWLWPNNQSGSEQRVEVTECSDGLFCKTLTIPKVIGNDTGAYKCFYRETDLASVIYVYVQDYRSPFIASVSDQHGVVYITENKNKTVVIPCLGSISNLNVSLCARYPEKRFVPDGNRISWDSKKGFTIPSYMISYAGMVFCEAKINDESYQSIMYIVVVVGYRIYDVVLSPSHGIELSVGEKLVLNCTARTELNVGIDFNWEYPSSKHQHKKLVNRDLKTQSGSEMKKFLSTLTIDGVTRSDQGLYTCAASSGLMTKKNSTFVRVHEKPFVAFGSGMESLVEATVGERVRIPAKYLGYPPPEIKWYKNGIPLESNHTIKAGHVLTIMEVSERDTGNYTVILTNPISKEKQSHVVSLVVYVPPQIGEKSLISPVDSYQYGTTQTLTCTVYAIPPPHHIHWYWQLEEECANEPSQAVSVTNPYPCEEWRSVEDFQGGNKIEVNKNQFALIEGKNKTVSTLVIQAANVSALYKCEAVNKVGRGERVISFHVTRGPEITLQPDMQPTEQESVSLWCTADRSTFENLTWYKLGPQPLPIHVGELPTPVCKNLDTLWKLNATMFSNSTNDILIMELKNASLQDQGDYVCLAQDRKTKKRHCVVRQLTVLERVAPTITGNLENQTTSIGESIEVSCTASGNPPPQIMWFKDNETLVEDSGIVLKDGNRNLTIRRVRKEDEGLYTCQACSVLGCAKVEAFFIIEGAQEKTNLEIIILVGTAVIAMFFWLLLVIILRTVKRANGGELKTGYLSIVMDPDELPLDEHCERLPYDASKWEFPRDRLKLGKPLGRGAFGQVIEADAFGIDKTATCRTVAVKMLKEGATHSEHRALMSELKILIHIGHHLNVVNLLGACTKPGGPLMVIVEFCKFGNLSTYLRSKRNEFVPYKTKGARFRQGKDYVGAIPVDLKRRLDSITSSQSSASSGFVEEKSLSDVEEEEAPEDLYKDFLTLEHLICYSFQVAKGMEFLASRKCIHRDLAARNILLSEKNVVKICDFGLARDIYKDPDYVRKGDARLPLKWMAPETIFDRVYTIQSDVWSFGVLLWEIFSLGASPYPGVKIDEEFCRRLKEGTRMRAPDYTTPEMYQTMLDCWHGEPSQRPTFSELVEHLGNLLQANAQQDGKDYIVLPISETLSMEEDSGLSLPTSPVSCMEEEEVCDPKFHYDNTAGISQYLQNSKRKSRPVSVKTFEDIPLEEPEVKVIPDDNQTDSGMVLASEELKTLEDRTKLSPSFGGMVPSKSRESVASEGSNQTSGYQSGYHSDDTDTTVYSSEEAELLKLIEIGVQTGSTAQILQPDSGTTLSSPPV
The target of test [6] is T1, RAC-alpha serine/threonine-protein kinase. In words: Inhibition of recombinant AKT1 using GSK3 as substrate assessed as inhibition of [33P]Phosphate incorporation into substrate at <10 uM after 80 mins by scintillation counting. The method, boiled down: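 Recombinant AKT1 was assayed radiometrically with [33P]-ATP (about 5×10^5 cpm/well) and GSK3(14-27) substrate at 2000 ng/50 µL. Buffer was 60 mM HEPES-NaOH pH 7.5 with 3 mM MgCl2 and 3 mM MnCl2, and compound was added in 10% DMSO. After 80 min at 30 °C the reaction was stopped with 2% phosphoric acid, washed with 0.9% NaCl and 33P incorporation counted by scintillation. Residual activity was set against no-enzyme and no-inhibitor controls.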

In test [7] the target is T2, Aurora kinase B. The test can be described thus: Inhibition of recombinant Aurora B using tetra(LRRWSLG) as substrate assessed as inhibition of [33P]Phosphate incorporation into substrate at <10 uM after 80 mins by scintillation counting. In a few lines:
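Recombinant Aurora B was assayed with [33P]-ATP (about 5×10^5 cpm/well) and tetra(LRRWSLG) substrate at 500 ng/50 µL. Buffer was 60 mM HEPES-NaOH pH 7.5 with 3 mM MgCl2 and 3 mM MnCl2. Incubation ran 80 min at 30 °C and was stopped with 2% phosphoric acid, then washed with saline. Bound 33P was counted by scintillation, with activity normalised to no-enzyme (0%) and no-inhibitor (100%) controls.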

Test [8] has as its target T4, Focal adhesion kinase 1. The test can be described thus: Inhibition of recombinant FAK using poly(Glu,Tyr)4 as substrate assessed as inhibition of [33P]Phosphate incorporation into substrate at <10 uM after 80 mins by scintillation counting. In a few lines:
(§3)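 FAK and VEGF-R2 were each tested as recombinant kinase with poly(Glu,Tyr)4:1 substrate at 125 ng/50 µL and [33P]-ATP (about 5×10^5 cpm/well). Buffer was 60 mM HEPES-NaOH pH 7.5 with 3 mM MgCl2 and 3 mM MnCl2. Reactions ran 80 min at 30 °C and were quenched with 2% phosphoric acid and washed with 0.9% NaCl. Scintillation counts were normalised between no-enzyme and uninhibited controls.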

For test [9], the target named is T5, Vascular endothelial growth factor receptor 2. In words: Inhibition of recombinant VEGFR2 using poly(Glu,Tyr)4 as substrate assessed as inhibition of [33P]Phosphate incorporation into substrate at <10 uM after 80 mins by scintillation counting. In a few lines: as §3
Test [10] deals with T3, Serine/threonine-protein kinase PLK1. In words: Inhibition of recombinant PLK1 using RBERCHKtide as substrate assessed as inhibition of [33P]Phosphate incorporation into substrate at <10 uM after 80 mins by scintillation counting. In a few lines: as §2
Test [11] concerns the target T6, NUAK family SNF1-like kinase 1 (Homo sapiens) (UniProt O60285).
T6 sequence (whole entry): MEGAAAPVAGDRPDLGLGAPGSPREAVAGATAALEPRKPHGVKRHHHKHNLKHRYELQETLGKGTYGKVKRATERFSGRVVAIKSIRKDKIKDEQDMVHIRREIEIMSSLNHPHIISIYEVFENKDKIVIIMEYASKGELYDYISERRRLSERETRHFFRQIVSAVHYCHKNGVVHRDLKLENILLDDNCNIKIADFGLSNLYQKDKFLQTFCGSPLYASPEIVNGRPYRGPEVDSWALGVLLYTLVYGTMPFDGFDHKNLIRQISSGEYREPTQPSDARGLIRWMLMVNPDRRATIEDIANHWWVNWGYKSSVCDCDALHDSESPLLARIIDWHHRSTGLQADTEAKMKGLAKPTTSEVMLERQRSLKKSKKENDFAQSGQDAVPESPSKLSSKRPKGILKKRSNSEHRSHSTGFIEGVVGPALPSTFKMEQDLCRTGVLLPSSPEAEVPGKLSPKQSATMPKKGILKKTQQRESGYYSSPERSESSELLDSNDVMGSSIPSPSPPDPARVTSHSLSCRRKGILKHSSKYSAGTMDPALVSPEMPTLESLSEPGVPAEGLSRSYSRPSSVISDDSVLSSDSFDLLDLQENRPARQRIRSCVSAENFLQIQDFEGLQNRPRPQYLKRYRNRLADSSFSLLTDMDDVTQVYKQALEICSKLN
The test can be described thus: Inhibition of recombinant ARK5 at <10 uM by radiometric kinase assay. In a few lines: (§4)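 Recombinant kinases were tested in a radiometric 33P-ATP assay in 60 mM HEPES-NaOH pH 7.5 with 3 mM MgCl2 and 3 mM MnCl2, with compound added in 10% DMSO. Incubation was 80 min at 30 °C, stopped with 2% phosphoric acid and washed. 33P incorporation was scintillation-counted, and activity was scaled between no-enzyme and no-inhibitor controls.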

Test [12] deals with Tyrosine-protein kinase receptor UFO (Homo sapiens) (UniProt P30530). In words: Inhibition of recombinant AXL at <10 uM by radiometric kinase assay. In a few lines: as §4
For test [13], the target named is Insulin-like growth factor 1 receptor (Homo sapiens) (UniProt P08069). The test can be described thus: Inhibition of recombinant IGF1R at <10 uM by radiometric kinase assay. The method, boiled down:
as §4

The target in test [14] is Hepatocyte growth factor receptor (Homo sapiens) (UniProt P08581). The test can be described thus: Inhibition of recombinant MET at <10 uM by radiometric kinase assay. In a few lines:
as §4

For test [15], the target named is Serine/threonine-protein kinase N1 (Homo sapiens) (UniProt Q16512). In words: Inhibition of recombinant PRK1 at <10 uM by radiometric kinase assay. In a few lines: as §4
The target of test [16] is Proto-oncogene tyrosine-protein kinase Src (Homo sapiens) (UniProt P12931). The test can be described thus: Inhibition of recombinant SRC at <10 uM by radiometric kinase assay. The method, boiled down:
as §4

One may read the GI50 as the concentration that inhibits growth by half. Read a low GI50 as greater sensitivity of the cells. The term IC50 denotes the concentration that inhibits the measured activity by half.

SMILES strings stand for the structures. Where a name gives a salt, the structure may show the parent alone. The source made the active and inactive calls. The rule behind the calls is not given here. Some results are limits rather than exact numbers.

T1 sequence (P31749 whole entry): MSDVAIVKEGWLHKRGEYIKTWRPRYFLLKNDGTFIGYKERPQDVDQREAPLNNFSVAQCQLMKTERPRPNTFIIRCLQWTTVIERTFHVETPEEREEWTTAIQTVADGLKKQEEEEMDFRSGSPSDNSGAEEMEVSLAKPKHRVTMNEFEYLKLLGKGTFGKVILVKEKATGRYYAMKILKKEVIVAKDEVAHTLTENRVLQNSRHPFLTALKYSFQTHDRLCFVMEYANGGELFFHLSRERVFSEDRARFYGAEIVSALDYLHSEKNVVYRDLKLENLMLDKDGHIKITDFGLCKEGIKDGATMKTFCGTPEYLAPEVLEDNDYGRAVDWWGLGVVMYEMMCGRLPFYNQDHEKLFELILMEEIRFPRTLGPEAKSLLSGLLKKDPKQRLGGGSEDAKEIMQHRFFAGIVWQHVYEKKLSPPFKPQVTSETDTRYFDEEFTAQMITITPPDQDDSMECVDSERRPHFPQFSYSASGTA
T3 sequence (P53350 whole entry): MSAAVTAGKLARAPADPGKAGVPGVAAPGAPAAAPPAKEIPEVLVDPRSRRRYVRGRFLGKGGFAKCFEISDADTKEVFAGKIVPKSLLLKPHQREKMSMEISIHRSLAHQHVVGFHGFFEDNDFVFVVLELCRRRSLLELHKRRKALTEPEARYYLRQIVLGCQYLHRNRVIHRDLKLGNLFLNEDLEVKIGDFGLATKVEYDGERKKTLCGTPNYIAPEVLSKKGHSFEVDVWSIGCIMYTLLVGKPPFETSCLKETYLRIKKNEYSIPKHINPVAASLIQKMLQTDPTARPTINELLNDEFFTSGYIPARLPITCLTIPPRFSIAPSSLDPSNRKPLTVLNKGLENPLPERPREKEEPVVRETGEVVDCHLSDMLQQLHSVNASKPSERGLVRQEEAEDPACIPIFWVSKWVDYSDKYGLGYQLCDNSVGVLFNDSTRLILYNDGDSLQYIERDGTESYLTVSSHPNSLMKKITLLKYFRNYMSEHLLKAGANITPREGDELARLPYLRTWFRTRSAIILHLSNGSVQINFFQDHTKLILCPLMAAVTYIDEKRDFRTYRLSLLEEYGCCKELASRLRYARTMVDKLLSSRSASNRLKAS
Sequence of Proto-oncogene tyrosine-protein kinase Src (Homo sapiens) (P12931 2-536 limits assumed): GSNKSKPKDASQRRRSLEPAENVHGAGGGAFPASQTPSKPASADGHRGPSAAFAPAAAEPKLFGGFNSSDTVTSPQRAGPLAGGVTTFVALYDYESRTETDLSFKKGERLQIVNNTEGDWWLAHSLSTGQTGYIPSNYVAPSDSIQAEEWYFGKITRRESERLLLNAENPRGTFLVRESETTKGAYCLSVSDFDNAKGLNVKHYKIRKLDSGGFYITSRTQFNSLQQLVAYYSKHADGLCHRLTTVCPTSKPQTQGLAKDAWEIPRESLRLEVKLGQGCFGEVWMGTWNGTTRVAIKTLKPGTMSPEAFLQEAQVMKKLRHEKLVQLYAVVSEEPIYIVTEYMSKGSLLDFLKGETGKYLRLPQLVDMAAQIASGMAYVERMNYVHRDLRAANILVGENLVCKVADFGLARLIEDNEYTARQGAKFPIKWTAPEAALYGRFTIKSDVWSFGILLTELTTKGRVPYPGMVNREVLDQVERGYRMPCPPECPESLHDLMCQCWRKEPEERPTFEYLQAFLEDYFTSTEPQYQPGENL

For the compound `CCN(CC)CCNC(=O)c1c(C)[nH]c(/C=C2\C(=O)Nc3ccc(F)cc32)c1C` [SUNITINIB], the GI50 in the test on SW-620 came out at 1.3 µM; with MDA-MB-435 it was 2 µM; in the test on OVCAR-3, 3.2 µM; with CAKI-1, 0.63 µM; with MCF7, 2 µM; with EKVX, 7.9 µM. The GI50 in the test with HT-29 was 1.6 µM; in the test on SNB-19 it was 10 µM; in the test with UACC-257, 4 µM; in the test with TK-10 it was 6.3 µM.
Turning to `CNC(=O)c1cc(Oc2ccc(NC(=O)Nc3ccc(Cl)c(C(F)(F)F)c3)cc2)ccn1` [SORAFENIB TOSYLATE], the GI50 amounted to 3.2 µM in the test with SW-620; 2 µM with MDA-MB-435; 3.2 µM with OVCAR-3; 3.2 µM with CAKI-1; 2.5 µM in the test on MCF7; 2.5 µM with EKVX. Further, the GI50 turned out to be 2.5 µM in the test on HT-29, 3.2 µM in the test with SNB-19, 2 µM in the test with UACC-257 and 5 µM in the test on TK-10.
As to `COc1ccc(Nc2nccc(-c3nc4ccccc4n3C)n2)cc1O`, the IC50 is more than 100 µM in test [1], 6 µM on Aurora kinase B [2] and 1.2 µM in test [3]. In addition, the GI50 in the test on SW-620 came out at 0.62 µM; in the test with MDA-MB-435, 0.19 µM; with OVCAR-3, 0.93 µM; in the test with CAKI-1, 0.86 µM; in the test with MCF7, 0.47 µM; with EKVX, 17 µM. Further, the GI50 was determined as 27 µM in the test with HT-29, 10 µM in the test on SNB-19, 5.5 µM in the test on UACC-257 and 26 µM with TK-10.
`COc1ccc(Nc2nccc(-c3nc4ccccc4n3C)n2)cc1`: the half-maximal inhibitory concentration (IC50) in [1] came to 75 µM; at Aurora kinase B [2], 62 µM; on Focal adhesion kinase 1 [4] it was 27 µM; in [5], 44 µM; in [3] it was 15 µM. For the same compound, the inhibition result (in test [6]; on Aurora kinase B [7]; on Focal adhesion kinase 1 [8]; in [9]; in [10]; in test [11]) was “inactive” in each case. In addition, the inhibition entry in [12], in test [13], in test [14], in test [15] and in test [16] was “inactive” throughout.
With `COc1ccc(Nc2ncc3c(n2)-c2ccccc2NC(=O)C3)cc1O`, the IC50 in test [1] was more than 100 µM; at Aurora kinase B [2], 3 µM; at Focal adhesion kinase 1 [4], 0.64 µM. Moreover, the GI50 with SW-620 is 0.44 µM; with MDA-MB-435, 0.2 µM; in the test with OVCAR-3, 0.55 µM; with CAKI-1, 0.15 µM; in the test on MCF7, 0.79 µM; in the test with EKVX it was 4.1 µM. The GI50 with HT-29 was 3.4 µM; with SNB-19 it was 21 µM; in the test with UACC-257 it was 19 µM; in the test with TK-10, 4.1 µM.
